These results are taken from ChEMBL document CHEMBL1221219, “Selective blockade of 2-arachidonoylglycerol hydrolysis produces cannabinoid behavioral effects” (Nat Chem Biol, 2009).

Assay [1] concerns Mus musculus. The assay can be described thus: Change in monoacylglycerol level in C57B1/6J mouse brain at 16 mg/kg, ip by LC-MS. Type of assay: functional, organism-based. Also noted: dose 16 mg/kg. The method, boiled down: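 Mice received 16 mg kg^-1 i.p. in 4:1 PEG300:Tween80 and were killed at 0.5, 1, 2, 4, 8 and 24 h. Brain lipids, including N-acylethanolamines, MAGs, free fatty acids and arachidonic acid, were measured by LC-MS.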

The test system of assay [2] is Mus musculus. The assay can be described thus: Inhibition of MAGL in C57B1/6J mouse brain membrane assessed as increase in 2-AG level at 16 mg/kg, ip upto 24 hrs by competitive activity-based protein profiling method relative to control. Type of assay: functional. The conditions noted are these: route intraperitoneal. The method, boiled down:
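Male C57Bl/6J mice dosed i.p. in 4:1 v/v PEG300:Tween80, with vehicle controls; killed at set times (0.5-24 h, or 4 h). Brain membrane 2-AG hydrolysis measured by LC-MS substrate assay, and brain 2-AG measured by lipid LC-MS, relative to vehicle.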

Assay [3] has as its system Mus musculus. The assay is described as follows: Inhibition of PPME1 in C57B1/6J mouse brain membrane at 16 mg/kg, ip after 4 hrs by competitive activity-based protein profiling-MudPIT method. The assay is classed as functional, organism-based. The arrangement: dose 16 mg/kg. In a few lines: (§1)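 After i.p. dosing in 4:1 PEG300:Tween80, male C57Bl/6J mice were killed at 4 h. Brain membrane proteomes from treated and vehicle mice were labelled with FP-biotin. Labelled proteins were enriched on avidin, digested on-bead with trypsin and analysed by multidimensional LC-MS. Proteins were identified by SEQUEST, and dosed samples were compared with vehicle.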

Assay [4] has as its system Mus musculus. The assay is described as follows: Change in monopalmitoylglycerol levels in intraperitoneally dosed C57B1/6J mouse brain by LC-MS. The assay is classed as functional, organism-based. The method, boiled down:
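Male C57Bl/6J mice given 4, 8, 16 or 40 mg kg^-1 i.p. in 4:1 PEG300:Tween80 at 4 μl g^-1, or vehicle, and killed after 4 h. Whole-brain lipids were quantified by LC-MS.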

Assay [5] has as its target T1, Diacylglycerol lipase-beta (Homo sapiens) (UniProt Q8NCG7).
T1 sequence (whole entry): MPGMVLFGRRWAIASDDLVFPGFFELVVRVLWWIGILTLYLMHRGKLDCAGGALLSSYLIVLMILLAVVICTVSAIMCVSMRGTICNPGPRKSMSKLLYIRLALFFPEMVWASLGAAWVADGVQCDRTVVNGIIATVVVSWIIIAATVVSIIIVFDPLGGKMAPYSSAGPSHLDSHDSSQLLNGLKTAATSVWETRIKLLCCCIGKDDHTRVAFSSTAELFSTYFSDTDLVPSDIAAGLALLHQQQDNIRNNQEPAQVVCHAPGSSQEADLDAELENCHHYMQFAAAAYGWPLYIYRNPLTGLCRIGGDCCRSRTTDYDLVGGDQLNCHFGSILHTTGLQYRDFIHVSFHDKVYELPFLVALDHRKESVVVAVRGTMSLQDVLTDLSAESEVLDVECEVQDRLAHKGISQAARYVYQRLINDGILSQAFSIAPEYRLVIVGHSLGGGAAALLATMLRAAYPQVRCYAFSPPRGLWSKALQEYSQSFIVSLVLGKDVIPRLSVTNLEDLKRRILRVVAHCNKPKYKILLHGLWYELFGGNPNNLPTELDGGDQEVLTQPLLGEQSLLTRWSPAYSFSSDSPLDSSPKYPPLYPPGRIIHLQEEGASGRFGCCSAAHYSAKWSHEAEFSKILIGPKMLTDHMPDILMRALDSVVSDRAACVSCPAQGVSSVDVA
The assay can be described thus: Inhibition of recombinant DAGLbeta expressed in HEK293 cells assessed as hydrolysis of 1-stearoyl-2-arachidonoyl-glycerol to 2-AG at 10 uM after 30 mins by LC-MS method. The assay is classed as cell-based.

The subject of assay [6] is Mus musculus. The assay is described as follows: Inhibition of FAM108A1 in C57B1/6J mouse brain membrane at 16 mg/kg, ip after 4 hrs by competitive activity-based protein profiling-MudPIT method. Type of assay: functional, organism-based. Also noted: dose 16 mg/kg. In a few lines:
as §1

The target in assay [7] is T2, Diacylglycerol lipase-alpha (Homo sapiens) (UniProt Q9Y4D2).
T2 sequence (whole entry): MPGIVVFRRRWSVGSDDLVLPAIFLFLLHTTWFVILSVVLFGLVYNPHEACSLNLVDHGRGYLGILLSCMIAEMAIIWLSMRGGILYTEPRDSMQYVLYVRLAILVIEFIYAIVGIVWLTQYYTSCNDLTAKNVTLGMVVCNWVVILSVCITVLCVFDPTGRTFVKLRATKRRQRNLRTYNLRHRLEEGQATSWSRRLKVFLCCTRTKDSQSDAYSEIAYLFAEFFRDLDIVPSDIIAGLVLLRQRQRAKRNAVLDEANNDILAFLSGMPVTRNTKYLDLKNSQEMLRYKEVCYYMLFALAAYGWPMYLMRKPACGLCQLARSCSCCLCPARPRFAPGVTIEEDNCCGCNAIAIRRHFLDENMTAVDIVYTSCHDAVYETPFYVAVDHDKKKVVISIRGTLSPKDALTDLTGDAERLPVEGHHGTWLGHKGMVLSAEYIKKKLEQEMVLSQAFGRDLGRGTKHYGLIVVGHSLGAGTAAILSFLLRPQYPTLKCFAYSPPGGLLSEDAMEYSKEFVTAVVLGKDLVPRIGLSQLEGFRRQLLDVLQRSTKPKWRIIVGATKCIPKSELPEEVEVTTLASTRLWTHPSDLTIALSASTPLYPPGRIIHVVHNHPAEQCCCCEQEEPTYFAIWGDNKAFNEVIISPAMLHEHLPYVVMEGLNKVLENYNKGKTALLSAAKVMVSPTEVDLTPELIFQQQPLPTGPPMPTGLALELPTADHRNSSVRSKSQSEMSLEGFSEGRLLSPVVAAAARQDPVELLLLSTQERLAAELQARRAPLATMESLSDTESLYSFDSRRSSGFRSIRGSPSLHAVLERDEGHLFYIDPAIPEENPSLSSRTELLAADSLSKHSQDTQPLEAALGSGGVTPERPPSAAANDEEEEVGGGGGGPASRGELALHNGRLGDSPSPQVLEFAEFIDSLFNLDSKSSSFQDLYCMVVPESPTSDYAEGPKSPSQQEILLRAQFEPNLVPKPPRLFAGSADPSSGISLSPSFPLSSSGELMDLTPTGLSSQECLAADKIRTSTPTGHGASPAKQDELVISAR
The assay can be described thus: Inhibition of recombinant DAGLalpha expressed in HEK293 cells assessed as hydrolysis of 1-stearoyl-2-arachidonoyl-glycerol to 2-AG at 25 uM after 30 mins by LC-MS method. The assay is classed as cell-based.

The subject of assay [8] is Mus musculus. The assay is described as follows: Antinociceptive activity against formalin-induced pain in C57B1/6J mouse assessed as paw lifting or licking during early phase (0 to 10 mins) at 40 m/kg, po administered 2 hrs before formalin challenge pretreated with rimonabant. The assay is classed as functional, organism-based.
Assay [9] has as its system Mus musculus. The assay can be described thus: Inhibition of FAAH in orally dosed C57B1/6J mouse brain membrane after 4 hrs. Type of assay: functional, organism-based. In a few lines:
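Oral dosing used male C57Bl/6J mice (6-8 weeks) given inhibitor in PEG300 vehicle at 4 ul g^-1, handled as for i.p. dosing. Brains were taken 4 h later for analysis of brain membrane hydrolase activity.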

The structures appear in SMILES notation. Active and inactive are the calls of the source. The calls are words filed in the database; no cut-off is given here.

Usually inhibition in vivo stands for how much of the control response was suppressed. Regarding `O=C(Oc1ccc([N+](=O)[O-])cc1)N1CCC(C(O)(c2ccc3c(c2)OCO3)c2ccc3c(c2)OCO3)CC1`, the result in [1], in [4] and in assay [8] was inactive. In [2], the inhibition in vivo at 16 mg/kg was > 80%. The inhibition result in assay [3], in assay [5], in [6] and in assay [7] was “inactive” in each case. For the same compound, the inhibition result in assay [9] is “Active”.
